According to PubChem BioAssay:
Active and inactive are the calls of the source.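 How the source made its calls, unless noted: active means visually confirmed hit in the image check and inhibition above 20%; inconclusive means visually confirmed hit but inhibition not above 20%; inactive means no visual hit in the image check.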

Tests used:
[1] = inhibitors of TNFa-induced NFkB p65 translocation, primary screen, imaging, HUVEC, MLSMR starter and 10KST1 sets (AID 438;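 active means inhibition above 20% together with a positive visual image hit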;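 further: compound added about 3h40 before a 20 min TNFalpha stimulation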;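 on inhibition: signal is the nuclear over cytoplasmic p65 intensity ratio per well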); settings: HUVEC TNFa-induced p65 nuclear translocation; cell count: measured here: nuclei count (cytotoxicity indicator), at 2.08 µM; inhibition: at 2 µM, stronger effect = higher value, 0% TNFa-plus-vehicle, 100% no-TNFa wells
[2] = endothelial E-selectin expression blockers – imaging, HUVEC, immunofluorescence, MLSMR starter and 10KST1 sets, primary screen (AID 487); settings: HUVEC TNFalpha-induced E-selectin immunofluorescence imaging, at 2 µM; inhibition: stronger effect = higher value; nuclei count: measured here: cell number, toxicity;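 on inhibition: signal is fraction of cell area covered by stained E-selectin grains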;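 on nuclei count: 100% = median nuclei count of all wells on the same plate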
[3] = Primary imaging screen for DUSP6 inhibitors that restore phospho-Erk in transfected HeLa cells, chemical complementation (AID 609;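 active means compounds giving at least 50% inhibition in the cell-based MKP-3 phosphatase rescue imaging test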;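 on inhibition: phospho-Erk level distribution per well compared with pooled transfected vehicle control wells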); settings: HeLa MKP-3 transfected, phospho-Erk imaging KS statistic, at 10 µM, cells stimulated with TPA for 15 min
[4] = target: Dual specificity protein phosphatase 6 (Homo sapiens) (UniProt Q16828); assay: as above; settings: HeLa MKP-3 transfected, phospho-Erk imaging KS statistic; at 10 µM; stronger effect = higher value; cells stimulated with TPA for 15 min
[5] = target: Voltage-gated potassium channel subunit beta-2 (Rattus norvegicus) (UniProt P62483); assay: inhibitors of rat Kvbeta2 reductase activity – biochemical, NADPH fluorescence, primary screen (AID 622;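 active means fluorescence slope higher than the sample average by over 3 SD, cut at about -0.22 in these data, passing the limit was not always enough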;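 further: slope of raw intensity against log time taken from 70 to 1610 s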); settings: recombinant KvBeta, 4-cyanobenzaldehyde reduction, at 10 µM, stronger effect = higher value
[6] = target: Voltage-gated potassium channel subunit beta-2 (Rattus norvegicus) (UniProt P62483); assay: enhancers of rat Kvbeta2 NADPH turnover – biochemical, NADPH fluorescence, primary screen (AID 623;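 active means NADPH fluorescence slope more negative than the mean of all samples by about 3 SD, 99.7% confidence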;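 further: fluorescence intensity change per second fitted from 20 to 320 s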); settings: Recombinant KvBeta, NADPH fluorescence decrease slope, 10 min; at 10 µM; stronger effect = lower value
[7] = target: Alpha-2C adrenergic receptor (Homo sapiens) (UniProt P18825); assay: compounds altering alpha2C-coupled GIRK flux – cell-based, HEK293 alpha2C/GIRK1/2, thallium flux, primary screen (AID 624;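 active means fluorescence slope after compound addition differing from the mean of all screened samples at 99.7% confidence, in either direction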;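 further: slope of fluorescence ratio to pre-addition baseline per second over 15 to 24 s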); settings: thallium flux BTC fluorescence, at 10 µM, actives lie on both sides
[8] = inhibitors of larval lipid processing in zebrafish, primary screen, whole organism, PED6 fluorescence, gall bladder and intestine (AID 686;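 active means a full or partial loss of lipid-probe fluorescence in the fish gall bladder, intestine or both, judged by eye; inactive means no fluorescence loss, or compound toxic to the fish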;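 further: larvae 5 to 7 days old with five fish per well; signal comes from phospholipase A2 cleavage of quenched PED6 carried via bile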); settings: Zebrafish larvae PED6 lipid processing, fluorescence scoring; screened at 20 µM (by protocol)
Outline: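 Incubation: overnight exposure of larvae to compound plus PED6 / Test system: live zebrafish larvae aged 5-7 days, whole organism / Amount: 5 larvae per well / Read-out basis: visual per-well fluorescence inhibition score / Signal: visual fluorescence microscopy scoring of gall bladder, gut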

[9] = loss of swimming-algae plug formation – whole organism, Chlamydomonas reinhardtii, WT vs cilia-less mutant, absorbance, 96-well, primary screen (AID 463189;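 active means inhibition at or above 50% relative to wild type and mutant plate controls; inactive means inhibition below 50%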;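 further: 0% = wild type cc124 cells in DMSO and 100% = ciliumless bld1 mutant cells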); settings: Chlamydomonas reinhardtii gravitaxis, OD600 absorbance, 2 days; at 10 µM; stronger effect = higher value
[10] = measured here: cell density z-score
[11] = measured here: nuclear c-Myc green intensity z-score
[12] = measured here: nuclear pErk red intensity z-score, stronger effect = higher value

Chain of Alpha-2C adrenergic receptor (Homo sapiens) (P18825 whole entry, looked up): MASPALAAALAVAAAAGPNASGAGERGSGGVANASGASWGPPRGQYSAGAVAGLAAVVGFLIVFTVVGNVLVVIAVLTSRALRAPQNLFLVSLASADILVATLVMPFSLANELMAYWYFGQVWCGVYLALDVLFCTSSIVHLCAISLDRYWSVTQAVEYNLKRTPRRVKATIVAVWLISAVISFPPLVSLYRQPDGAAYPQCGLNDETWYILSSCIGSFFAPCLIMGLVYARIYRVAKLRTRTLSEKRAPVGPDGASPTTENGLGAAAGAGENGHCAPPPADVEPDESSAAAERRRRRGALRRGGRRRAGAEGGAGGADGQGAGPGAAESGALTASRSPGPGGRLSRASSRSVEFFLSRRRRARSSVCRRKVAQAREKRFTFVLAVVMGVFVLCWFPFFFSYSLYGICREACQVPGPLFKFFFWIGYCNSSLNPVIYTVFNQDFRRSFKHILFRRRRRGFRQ
Chain of Voltage-gated potassium channel subunit beta-2 (Rattus norvegicus) (P62483 whole entry, looked up): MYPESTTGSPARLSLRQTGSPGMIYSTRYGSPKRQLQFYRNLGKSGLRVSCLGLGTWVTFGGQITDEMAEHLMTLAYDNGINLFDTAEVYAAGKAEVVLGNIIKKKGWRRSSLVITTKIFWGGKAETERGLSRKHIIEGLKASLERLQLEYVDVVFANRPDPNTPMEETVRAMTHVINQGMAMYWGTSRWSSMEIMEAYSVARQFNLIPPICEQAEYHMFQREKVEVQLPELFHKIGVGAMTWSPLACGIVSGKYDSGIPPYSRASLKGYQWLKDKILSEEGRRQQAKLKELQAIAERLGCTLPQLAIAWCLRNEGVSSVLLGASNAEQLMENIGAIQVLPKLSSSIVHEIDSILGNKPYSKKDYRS
Chain of Dual specificity protein phosphatase 6 (Homo sapiens) (Q16828 whole entry, looked up): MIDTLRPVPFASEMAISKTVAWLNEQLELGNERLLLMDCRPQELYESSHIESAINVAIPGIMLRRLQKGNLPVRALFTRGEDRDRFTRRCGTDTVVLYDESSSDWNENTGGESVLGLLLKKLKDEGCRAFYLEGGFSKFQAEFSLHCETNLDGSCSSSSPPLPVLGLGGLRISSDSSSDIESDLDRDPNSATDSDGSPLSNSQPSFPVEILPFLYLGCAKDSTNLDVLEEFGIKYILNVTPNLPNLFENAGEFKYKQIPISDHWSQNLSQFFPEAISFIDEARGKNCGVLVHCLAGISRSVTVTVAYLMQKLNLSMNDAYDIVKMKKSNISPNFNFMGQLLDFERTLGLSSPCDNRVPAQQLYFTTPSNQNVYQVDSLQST

Row | SMILES | cell count [1] | inhibition [1] | inhibition [2] | nuclei count [2] [%] | z-score [3, 10] | z-score [3, 11] | z-score [3, 12] | inhibition [4] | fluorescence slope [5] | NADPH fluorescence slope [6] | slope [7] | outcome [8] | inhibition [9]
1 | COc1ccc(NC2CC(=O)N(C)C2=O)cc1 (stereo not given) | 334 | -4.4% (inactive) | 15% (inactive) | 92.4 | -0.811 | 0.0749 | 1.77 | 7.42% (inactive) | -0.424 (inactive) | 1.4e-05 (inactive) | 0.00509 (inactive) | inactive | 30.2% (inactive)
2 | COc1ccc(C=NCCC2(O)CC(C)N(C)CC2C)cc1 (stereo not given) | 340 | -16.4% (inactive) | -85.1% (inactive) | 131 | 0.907 | -0.705 | -1.22 | -7.01% (inactive) | -0.427 (inactive) | -6e-05 (inactive) | 0.00607 (inactive) | inactive | 7.82% (inactive)
3 | CCOC(=O)CSc1nnc2n(C3CCCCC3)c(=O)c3c4c(sc3n12)CCCC4 | 650 | -11.4% (inactive) | -104% (inactive) | 146 | -1.05 | -0.745 | -0.835 | 1.75% (inactive) | -0.533 (inactive) | -0.0001 (inactive) | 0.00612 (inactive) | inactive | -1.33% (inactive)
4 | CC1(C)Cc2c(sc3nc4n(c(=N)c23)CCCCC4)CO1 | 637 | -5.2% (inactive) | 57.2% (inactive) | 169 | -0.678 | 2.31 | -0.487 | -7.28% (inactive) | -0.414 (inactive) | -4.7e-05 (inactive) | 0.00482 (inactive) | inactive | -1.35% (inactive)
5 | CSc1nc(N2CCCC2)c2c(c1C#N)CC(C)(C)OC2 | 568 | -4.5% (inactive) | -28.5% (inactive) | 171 | 0.89 | -1.74 | 0.374 | 5.65% (inactive) | -0.314 (inactive) | 8.2e-06 (inactive) | 0.00565 (inactive) | inactive | 10.3% (inactive)
6 | COc1ccccc1-c1nnc2sc(COc3ccccc3)nn12 | 670 | -8.1% (inactive) | -201% (inactive) | 161 | 0.204 | -1.19 | 2.54 | -16.8% (inactive) | -0.444 (inactive) | -0.000151 (inactive) | 0.00451 (inactive) | inactive | 5.33% (inactive)
7 | CCc1nnc(NC(=O)c2c(O)c3c([nH]c2=O)CCCC3)s1 | 332 | -15.4% (inactive) | -91.6% (inactive) | 154 | 0.462 | -0.342 | -0.281 | -7.01% (inactive) | -0.391 (inactive) | -0.000158 (inactive) | 0.00514 (inactive) | inactive | 8.98% (inactive)
8 | N#CC(C(=O)NC1CCCCC1)c1nc2ccccc2nc1N1CCN(c2ccccc2F)CC1 (stereo not given) | 449 | 6.9% (inactive) | -71.6% (inactive) | 150 | 0.949 | -0.507 | 0.00921 | 7.83% (inactive) | -0.432 (inactive) | -1.4e-05 (inactive) | 0.00608 (inactive) | inactive | 1.07% (inactive)
9 | CCOC(=O)c1cc(C)n(Cc2cccc(OC)c2OC)c1C | 502 | -9.3% (inactive) | -39.9% (inactive) | 122 | 1.01 | 0.196 | 0.00488 | 17% (inactive) | -0.496 (inactive) | -9.4e-05 (inactive) | 0.00511 (inactive) | inactive | 26.9% (inactive)
10 | NC(=O)CSc1nc(N)c2c3c(sc2n1)CCCCC3 | 620 | -15.9% (inactive) | 47.7% (inactive) | 164 | -1.12 | -0.0373 | 0.273 | -2.29% (inactive) | -0.362 (inactive) | -6.1e-05 (inactive) | 0.0046 (inactive) | inactive | 10.9% (inactive)
11 | CCCOc1cc(CN2CCCCC2)cc(C(C)=O)c1 | 662 | -7.2% (inactive) | -40.5% (inactive) | 182 | 0.934 | -0.767 | 0.549 | 15.1% (inactive) | -0.493 (inactive) | -6.5e-05 (inactive) | 0.00496 (inactive) | inactive | 3.11% (inactive)
12 | COc1ccc(Cl)cc1N=Cc1c(O)cc(C)oc1=O | 347 | -4.9% (inactive) | -136% (inactive) | 189 | 0.57 | -0.693 | 0.874 | 12.3% (inactive) | -0.415 (inactive) | -0.0002 (inactive) | 0.00387 (inactive) | inactive | 16.9% (inactive)
13 | CCn1cc(C(=O)NCc2ccccn2)c(=O)c2cc(F)c(N3CCN(C)CC3)cc21 | 461 | -3.5% (inactive) | -38.2% (inactive) | 185 | -1.96 | 2.4 | 0.403 | -0.624% (inactive) | -0.292 (inactive) | -3e-05 (inactive) | 0.00581 (inactive) | inactive | 6.37% (inactive)
14 | CSc1nc(Oc2ccc(=O)[nH]n2)nc(N(C)C)n1 | 619 | -0.7% (inactive) | -20.1% (inactive) | 148 | -0.384 | -0.165 | 1.66 | -2.69% (inactive) | -0.314 (inactive) | 2.2e-06 (inactive) | 0.00466 (inactive) | inactive | 9.17% (inactive)
15 | O=C(Cc1cscn1)c1ccc(O)cc1O | 564 | -6% (inactive) | -143% (inactive) | 147 | 1.34 | -0.975 | -0.882 | 11.9% (inactive) | -0.544 (inactive) | -5.6e-05 (inactive) | 0.00473 (inactive) | inactive | 8.71% (inactive)
16 | COc1ccccc1C(CC(=O)Nc1nccs1)c1ccco1 (stereo not given) | 354 | -14.3% (inactive) | -98.9% (inactive) | 155 | -0.704 | -0.887 | -0.714 | 1.75% (inactive) | -0.398 (inactive) | -7.2e-05 (inactive) | 0.00663 (inactive) | inactive | 31.8% (inactive)
17 | Cn1ncc2nnn(-c3ccccc3)c(=O)c21 | 492 | -0.2% (inactive) | -10.3% (inactive) | 107 | -0.32 | 1.71 | -1.2 | -1.12% (inactive) | -0.497 (inactive) | -0.000269 (inactive) | 0.00475 (inactive) | inactive | -10.6% (inactive)
18 | N/C(CCCN1CCCCC1)=N/O | 498 | -6% (inactive) | 28.3% (inactive) | 108 | 1.83 | -0.291 | 0.182 | 17.3% (inactive) | -0.509 (inactive) | -8e-06 (inactive) | 0.00607 (inactive) | inactive | 12.2% (inactive)
19 | CCOC(=O)C1=C(C)NC(SCC(=O)Nc2nc(C)cs2)=C(C#N)C1c1cccs1 (stereo not given) | 540 | -13.4% (inactive) | -57.8% (inactive) | 106 | 1.78 | -0.812 | -0.565 | -7.28% (inactive) | -0.472 (inactive) | 6.5e-06 (inactive) | 0.006 (inactive) | inactive | 2.72% (inactive)
20 | CCOc1ccc(C2=Nn3c(nnc3-c3cccnc3)SC2)cc1 | 732 | 1.2% (inactive) | -49.1% (inactive) | 186 | -0.574 | 2.33 | 0.047 | -9.66% (inactive) | -0.414 (inactive) | -0.000128 (inactive) | 0.00953 (inactive) | inactive | 8.58% (inactive)
21 | CN1CCN(C(=O)CSc2nc(-c3cccs3)ccc2C#N)CC1 | 625 | -11.3% (inactive) | 21.9% (inactive) | 138 | -0.668 | -0.886 | -0.831 | 6.04% (inactive) | -0.299 (inactive) | -1.3e-05 (inactive) | 0.00609 (inactive) | inactive | 21.2% (inactive)
22 | S=c1nc(-c2ccccc2)[nH]n1-c1ccccc1 | 339 | -3.4% (inactive) | -90.9% (inactive) | 110 | 1.6 | -1.83 | -0.637 | 11.4% (inactive) | -0.454 (inactive) | 3.3e-06 (inactive) | 0.0253 (active) | inactive | -5.69% (inactive)
23 | CC(=O)N1CCC2(CC1)C(C#N)=C(N)Oc1n[nH]c(C(F)(F)F)c12 | 509 | -9.9% (inactive) | -79.8% (inactive) | 156 | 1.26 | 0.347 | -0.954 | -1.12% (inactive) | -0.349 (inactive) | -1.5e-05 (inactive) | 0.00543 (inactive) | inactive | 10.5% (inactive)
24 | CCCc1cc(-n2ccnc2C)n2c(nc3ccccc32)c1C#N | 536 | -42.1% (inactive) | -109% (inactive) | 153 | -0.822 | -0.981 | 0.35 | -15% (inactive) | -0.415 (inactive) | -3.2e-05 (inactive) | 0.00567 (inactive) | inactive | 4.33% (inactive)
25 | COc1ccc(C(=O)N/C(N)=N/c2nc3ccccc3o2)cc1 | 557 | -12.2% (inactive) | -140% (inactive) | 137 | 0.0574 | 0.314 | 0.889 | -3.97% (inactive) | -0.499 (inactive) | -3.2e-05 (inactive) | 0.0048 (inactive) | inactive | 14.5% (inactive)
